This note sets out measurements from ChEMBL document CHEMBL1137361, “WB4101-related compounds: new, subtype-selective alpha1-adrenoreceptor antagonists (or inverse agonists?)” (J Med Chem, 2006).

In experiment [1] the target is T1, Alpha-1A adrenergic receptor (Rattus norvegicus, UniProt P43140).
T1 sequence (P43140 whole entry): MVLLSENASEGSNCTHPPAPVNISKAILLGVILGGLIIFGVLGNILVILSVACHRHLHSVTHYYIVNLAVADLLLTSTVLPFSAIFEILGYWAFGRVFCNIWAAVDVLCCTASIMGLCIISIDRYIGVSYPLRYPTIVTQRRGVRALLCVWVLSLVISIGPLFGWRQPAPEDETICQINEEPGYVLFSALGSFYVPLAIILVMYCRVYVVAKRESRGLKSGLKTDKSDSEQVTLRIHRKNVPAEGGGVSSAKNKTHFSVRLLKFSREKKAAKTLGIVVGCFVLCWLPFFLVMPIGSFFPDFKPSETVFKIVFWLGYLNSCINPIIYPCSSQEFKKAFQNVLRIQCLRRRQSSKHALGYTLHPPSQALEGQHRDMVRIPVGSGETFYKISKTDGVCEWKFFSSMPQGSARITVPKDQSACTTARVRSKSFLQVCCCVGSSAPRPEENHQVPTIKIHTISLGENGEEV
As to the kind of experiment: Activity at adrenergic alpha 1A receptor assessed as antagonism of noradrenaline-induced contraction of Sprague-Dawley rat vas deferens. It counts as functional, tissue-based. As to conditions: read-out: pA2 (converted). The method, boiled down:
(§1)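 Rat vas deferens, prostatic portion. Contraction was induced with (-)-noradrenaline, and blocking activity was measured as antagonism of that contraction.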

Experiment [2] addresses T2, 5-hydroxytryptamine receptor 1A (Rattus norvegicus, UniProt P19327).
T2 sequence (P19327 whole entry): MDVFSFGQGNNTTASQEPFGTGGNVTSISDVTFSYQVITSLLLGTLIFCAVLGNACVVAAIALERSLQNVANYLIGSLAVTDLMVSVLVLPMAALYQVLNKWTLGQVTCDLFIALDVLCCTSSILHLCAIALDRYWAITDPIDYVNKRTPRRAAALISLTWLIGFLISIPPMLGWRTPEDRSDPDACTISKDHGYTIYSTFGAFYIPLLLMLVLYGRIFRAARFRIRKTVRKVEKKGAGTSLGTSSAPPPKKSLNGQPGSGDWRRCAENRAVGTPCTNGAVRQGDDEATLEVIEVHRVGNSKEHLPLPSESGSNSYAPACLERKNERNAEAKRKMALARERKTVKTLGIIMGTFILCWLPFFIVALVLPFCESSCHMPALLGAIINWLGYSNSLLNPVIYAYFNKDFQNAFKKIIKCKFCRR
As to the kind of experiment: Displacement of [3H]8-OH-DPAT from 5-HT1A receptor in rat hippocampus. It counts as tissue-based. The method, boiled down:
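Radioligand binding with [3H]-8-OH-DPAT in membrane preparations from rat hippocampus. Affinity is expressed as pKi.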
In general terms: In a radioligand displacement assay an active substance lowers the binding of a labelled ligand.

Experiment [3] deals with T3, Alpha-1A adrenergic receptor (Homo sapiens, UniProt P35348).
T3 sequence (P35348 whole entry): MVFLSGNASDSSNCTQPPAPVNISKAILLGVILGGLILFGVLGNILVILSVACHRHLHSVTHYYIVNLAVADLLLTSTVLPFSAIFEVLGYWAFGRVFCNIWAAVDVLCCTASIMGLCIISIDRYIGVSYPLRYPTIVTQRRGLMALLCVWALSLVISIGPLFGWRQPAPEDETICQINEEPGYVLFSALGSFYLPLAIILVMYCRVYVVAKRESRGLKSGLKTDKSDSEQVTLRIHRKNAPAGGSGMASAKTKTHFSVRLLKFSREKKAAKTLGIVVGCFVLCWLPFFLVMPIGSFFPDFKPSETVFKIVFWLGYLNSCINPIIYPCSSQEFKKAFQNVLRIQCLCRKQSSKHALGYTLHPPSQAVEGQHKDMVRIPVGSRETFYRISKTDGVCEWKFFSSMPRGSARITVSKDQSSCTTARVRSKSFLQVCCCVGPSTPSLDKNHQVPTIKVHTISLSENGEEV
As to the kind of experiment: Displacement of [3H]prazosin from cloned human adrenergic alpha 1A receptor expressed in CHO cells. It counts as cell-based. Summed up: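 Radioligand binding with [3H]prazosin as the label. Membranes came from CHO cells expressing the cloned human receptor. Affinity is expressed as pKi.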

For experiment [4], the target named is T4, Alpha-2A adrenergic receptor (Rattus norvegicus, UniProt P22909).
T4 sequence (P22909 whole entry): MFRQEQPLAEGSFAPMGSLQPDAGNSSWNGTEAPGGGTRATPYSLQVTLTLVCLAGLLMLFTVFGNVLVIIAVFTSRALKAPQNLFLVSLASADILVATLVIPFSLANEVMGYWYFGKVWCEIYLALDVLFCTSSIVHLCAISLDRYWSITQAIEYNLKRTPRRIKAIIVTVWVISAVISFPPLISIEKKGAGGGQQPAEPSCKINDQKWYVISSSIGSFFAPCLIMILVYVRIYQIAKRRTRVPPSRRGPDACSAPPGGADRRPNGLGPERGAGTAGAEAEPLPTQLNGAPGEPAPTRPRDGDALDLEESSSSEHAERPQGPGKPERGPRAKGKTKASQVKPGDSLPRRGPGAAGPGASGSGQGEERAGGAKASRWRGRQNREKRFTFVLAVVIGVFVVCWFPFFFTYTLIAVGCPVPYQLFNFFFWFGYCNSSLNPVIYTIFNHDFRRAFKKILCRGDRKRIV
As to the kind of experiment: Activity at adrenergic alpha 2A receptor assessed as antagonism on clonidine-inhibited twitch responses of field-stimulated Sprague-Dawley rat vas deferens. As to conditions: read-out: pA2 (converted).

For experiment [5], the species on record is Cavia porcellus. As to the kind of experiment: Inverse agonist effect on calcium-induced increase in resting tension of calcium-depleted guinea pig thoracic aorta at 10 nM. It counts as functional. The method, boiled down: (§2)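 Guinea pig thoracic aorta was calcium-depleted and preincubated with antagonist, then challenged with Ca2+. The Ca2+-induced increase in resting tone was compared with the increase after the same Ca2+ challenge in the absence of antagonist.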

In experiment [6] the target is T1, Alpha-1A adrenergic receptor. As to the kind of experiment: Activity at adrenergic alpha 1A receptor assessed as antagonsim of noradrenaline-induced contraction of […]. It counts as functional, tissue-based, Sprague-Dawley. Particulars: read-out: pA2 (converted). Summed up: as §1
For experiment [7], the species on record is Cavia porcellus. As to the kind of experiment: Inverse agonist effect on calcium-induced increase in resting tension of calcium-depleted guinea pig thoracic aorta at 100 nM. It counts as functional. Summed up:
as §2

SMILES strings stand for the structures. Active and inactive are the calls of the source. The calls are words filed in the database; no cut-off is given here.

Turning to `COc1cc(-c2ccccc2)ccc1OCCNC[C@H]1COc2ccccc2O1`, the Kb in experiment [1] was 0.759 µM. For the same compound, the Ki (commonly a dissociation constant, usually derived from enzyme kinetics or from competition with a known ligand) in experiment [2] is 0.0741 µM; in experiment [3], 0.0871 µM.

On to `COc1cccc(OC)c1OCCNC[C@H]1COc2cc3c(cc2O1)CCCC3`, for which the Kb in experiment [1] was above 10 µM. The Ki in experiment [2] is 0.363 µM; in experiment [3], 0.0251 µM.

Consider `COc1cccc(OC)c1OCCNC[C@H]1COc2cc3ccccc3cc2O1`, for which the Kb in experiment [1] is 3.47 µM; in experiment [4], above 10 µM. For the same compound, the Ki is 0.347 µM in experiment [2] and 0.0339 µM in experiment [3].

As to `COc1ccc2ccccc2c1OCCNC[C@H]1COc2ccccc2O1`, the Kb in experiment [1] is 0.0011 µM; in experiment [4], 1.35 µM. Besides, the Ki in experiment [2] is 0.0112 µM; in experiment [3] it was 0.00158 µM. Further, in the experiment filed under Cavia porcellus [5], the result was Active.

For the compound `COc1cccc(-c2ccccc2)c1OCCNC[C@H]1COc2ccccc2O1`, the Kb in experiment [1] was 0.00617 µM. For the same compound, the values for the Ki in experiment [2] and in experiment [3] were 0.00692 µM and 0.0012 µM, respectively. The outcome in the experiment listed under Cavia porcellus [5] was inactive.

On to `COc1ccc2ccccc2c1OCCNC[C@H]1COc2cc3c(cc2O1)CCCC3`, for which the Kb in experiment [1] was 0.0105 µM; in experiment [4] it was above 10 µM; in experiment [6], 0.0427 µM. For the same compound, the Ki in experiment [2] is 1.7 µM; in experiment [3], 0.0661 µM. In addition, the result in the experiment filed under Cavia porcellus [7] was Active.

In the case of `COc1ccc2ccccc2c1OCCNC[C@@H]1COc2ccccc2O1`, the Kb was 0.0589 µM in experiment [1] and 0.631 µM in experiment [4]. Moreover, the Ki in experiment [2] is 0.0676 µM; in experiment [3] it was 0.00457 µM. In the experiment filed under Cavia porcellus [5], the result was inactive.

Take `COc1ccc2c(c1OCCNC[C@H]1COc3ccccc3O1)CCCC2`: in experiment [1], the Kb was 0.0912 µM. Moreover, the inhibition constant (Ki) in experiment [2] is 0.00851 µM; in experiment [3], 0.00282 µM.

Regarding `COc1ccc(-c2ccccc2)cc1OCCNC[C@H]1COc2ccccc2O1`, in experiment [1], the Kb was above 10 µM. Also, the Ki was 0.0525 µM in experiment [2] and 0.00562 µM in experiment [3].
